Hit rate of the full screen: of about 350,000 compounds, about 740 (0.21%) were called active. Only a selection was taken, and actives are over-represented in it overall. Unmarked numbers belong to inactive results.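 Rule for the calls: active = every replicate reaching activation of at least 50%, whatever the mean replicate activation; inconclusive = replicates that disagree or another doubt; inactive = the rest.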
Assay: increased acetylated PGC1a in cells – cell-based, U2OS, AlphaScreen, signal-increasing mode, PGC1a modulator project, primary screen (AID 651723)
Conditions: U2OS PGC1a acetylation AlphaScreen, overnight; at 15.6 µM; active compounds read high
How it was run: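 System: Flag-PGC1a/GCN5 U2OS cells | Quantity: 7000 cells/well | Times: Overnight compound treatment, 37 °C | Measured by: AlphaScreen proximity luminescence, anti-acetyl-lysine antibody | Dosing: One concentration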

Compound	activation
CN(C)CC1Oc2ccccc2OC1(O)c1ccccc1 (configuration not stated)	249% (active)
CC(=O)OC1C2(CC3N4C(=O)C5(CO)SSC4(CC31O)C(=O)N5C)OC(C)C(C)(C)C2=O (configuration not stated)	-60.7%
c1ccc(C(CN2CCCCC2)c2ccccc2)cc1	-40.7%
O=C(c1cc(S(=O)(=O)N2CCOCC2)ccc1F)N1CCC2(CC1)OCCO2	-52.8%
CCC(C)(O)C(=O)OC1C(=O)OC2CC3C(C)=CC(=O)C(O)C3(C)C3C4(O)OCC23C1C(C)C4O (configuration not stated)	-80%
COC1C(O)C(C)OC(OC2CCC3(C=O)C(CCC4C3CCC3(C)C(C5=CC(=O)OC5)CCC43O)C2)C1O (configuration not stated)	-82.1%
O=C(CSC1c2ccccc2-c2ccccc21)N/N=C/c1ccccc1	73% (active)
